Laboratory results reported in PMC9893515 (Bioorganic chemistry, 2021).

Target: T1, recombinant human TDP2 (Homo sapiens, UniProt O95551)
T1 sequence (O95551 1-362): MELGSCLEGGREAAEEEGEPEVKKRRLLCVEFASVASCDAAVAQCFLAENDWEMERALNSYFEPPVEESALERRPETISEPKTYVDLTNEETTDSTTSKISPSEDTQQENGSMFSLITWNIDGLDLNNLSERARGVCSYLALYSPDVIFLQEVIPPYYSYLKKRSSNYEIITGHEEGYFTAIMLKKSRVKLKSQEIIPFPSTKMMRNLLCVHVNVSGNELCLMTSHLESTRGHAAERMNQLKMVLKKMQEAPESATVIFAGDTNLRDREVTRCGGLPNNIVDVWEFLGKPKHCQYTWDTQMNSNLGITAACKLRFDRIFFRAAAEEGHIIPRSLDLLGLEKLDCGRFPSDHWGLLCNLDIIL
Assay: Recombinant TDP2 assay
Assay type: biochemical
Conditions: not given
Summary of the method: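 Human recombinant TDP2 (25 pM) with 1 nM 18-mer 5'-phosphotyrosyl ssDNA, 3'-α32P-cordycepin-labelled. Reaction ran 15 min at room temperature in Tris-HCl pH 7.5, KCl, MgCl2, EDTA, DTT, BSA and Tween 20. Stopped with formamide loading buffer, then 16% denaturing PAGE and phosphorimaging densitometry of product. […] IC50 is 50% enzyme inhibition.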

IC50 [µM]	Compound
> 111	CCOC(=O)c1c(C)oc2c1C(=O)c1ncc(C)cc1C2=O [Compound 33, Ethyl-2,7-dimethyl-4,9-dioxo-4,9-dihydrofuro[2,3-g]quinoline-3-carboxylate]
5.2 ± 4.1	CCOC(=O)c1c(C=O)oc2c1C(=O)c1ncccc1C2=O [Compound 49, Ethyl-2-formyl-4,9-dioxo-4,9-dihydrofuro[2,3-g]quinoline-3-carboxylate]
27 ± 2.5	CCOC(=O)c1c(C(Br)Br)oc2c1C(=O)c1ncccc1C2=O [Compound 44, Ethyl 2-(dibromomethyl)-4,9-dioxo-4,9-dihydrofuro[2,3-g]quinoline-3-carboxylate]
22 ± 6.4	CCOC(=O)c1c(CN2CCOCC2)oc2c1C(=O)c1ncccc1C2=O [Compound 46, Ethyl 2-(morpholinomethyl)-4,9-dioxo-4,9-dihydrofuro[2,3-g]quinoline-3-ca rboxylate]
44 ± 2	CCOC(=O)c1c(C)oc2c1C(=O)c1nc(N3CCCCC3)ccc1C2=O [Compound 24, Ethyl-2-methyl-4,9-dioxo-6-(piperidin-1-yl)-4,9-dihydrofuro[2,3-g]quinoline-3-carboxylate]
15 ± 1.3	O=C(OCCc1ccc(Cl)cc1)c1noc2c1C(=O)c1ncccc1C2=O [Compound 56, 4-chlorophenethyl 4,9-dioxo-4,9-dihydroisoxazolo[5,4-g]quinoline-3-carboxylate]
12 ± 2.4	CCOC(=O)c1noc2c1C(=O)c1ccncc1C2=O [Compound 51, Ethyl 4,9-dioxo-4,9-dihydroisoxazolo[4,5-g]isoquinoline-3-carboxylate]
61 ± 43	CCOC(=O)c1c(C)oc2c1C(=O)c1nccnc1C2=O [Compound 14, Ethyl 7-methyl-5,9-dioxo-5,9-dihydrofuro[2,3-g]quinoxaline-8-carboxylate]
0.46 ± 0.15	COc1ccc(-c2noc3c2C(=O)c2cccnc2C3=O)cc1OC [Compound 70, 3-(3,4-Dimethoxyphenyl)isoxazolo[4,5-g]quinoline-4,9-dione]
21 ± 5.5	CCOC(=O)c1c(C)oc2c1C(=O)c1nc(C)ccc1C2=O [Compound 21, Ethyl-2,6-dimethyl-4,9-dioxo-4,9-dihydrofuro[2,3-g]quinoline-3-carboxylate]
94 ± 29	CCOC(=O)c1c(C)oc2c1C(=O)c1nc(Cl)ccc1C2=O [Compound 19, Ethyl-6-chloro-2-methyl-4,9-dioxo-4,9-dihydrofuro[2,3-g]quinoline-3-carboxylate]
0.74 ± 0.25	N#Cc1ccc(OCc2noc3c2C(=O)c2cccnc2C3=O)cc1 [Compound 68, 4-((4,9-Dioxo-4,9-dihydroisoxazolo[4,5-g]quinolin-3-yl)methoxy)benzonitrile]
0.99 ± 0.13	CS(=O)(=O)c1ccc(OCc2noc3c2C(=O)c2cccnc2C3=O)cc1 [Compound 67, 3-((4-(Methylsulfonyl)phenoxy)methyl)isoxazolo[4,5-g]quinoline-4,9-dione]
21 ± 5.5	CCOC(=O)c1c(CBr)oc2c1C(=O)c1ncccc1C2=O [Compound 43, Ethyl 2-(bromomethyl)-4,9-dioxo-4,9-dihydrofuro[2,3-g]quinoline-3-carboxylate]
> 111	CCOC(=O)c1c(C)oc2c1C(=O)c1nccc(-c3ccccc3[N+](=O)[O-])c1C2=O [Compound 34, Ethyl-2-methyl-8-(2-nitrophenyl)-4,9-dioxo-4,9-dihydrofuro[2,3-g]quinoline-3-carboxylate]
> 111	CCOC(=O)c1c(C)oc2c1C(=O)c1nc3ccccc3cc1C2=O [Compound 16, Ethyl 2-methyl-4,11-dioxo-4,11-dihydrofuro[2,3-b]acridine-3-carboxylate]
25 ± 7.7	CCOC(=O)c1c(C(C)C)oc2c1C(=O)c1ncccc1C2=O [Compound 39, Ethyl 2-isopropyl-4,9-dioxo-4,9-dihydrofuro[2,3-g]quinoline-3-carboxylate]
9.9 ± 2.2	O=C(OCCc1ccc(Cl)cc1)c1noc2c1C(=O)c1cccnc1C2=O [Compound 57, 4-chlorophenethyl 4,9-dioxo-4,9-dihydroisoxazolo[4,5-g]quinoline-3-carboxylate]
0.96 ± 0.2	N#Cc1ccc(OCc2noc3c2C(=O)c2cccnc2C3=O)cc1F [Compound 69, 4-((4,9-Dioxo-4,9-dihydroisoxazolo[4,5-g]quinolin-3-yl)methoxy)-2-fluorobenzonitrile]

Same assay, conditions: read-out: TDP2 inhibitory activity IC50; mean ± SD from at least three independent experiments; recombinant TDP2

IC50 [µM]	Compound
> 111	Ethyl 2-isopropyl-4,9-dioxo-4,9-dihydrofuro[3,2-g]quinoline-3-carboxylate [Compound 38]
